The source made the active and inactive calls. No cut-off for these calls is given here.
Tests used:
Mus musculus = test: Protection against 9 Gy gamma radiation-induced death in mouse assessed as increase in survival at 40 mg/kg, ip; assay type: functional; conditions: route intraperitoneal
Outline: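 Male C57Bl/6J mice, 8–10 weeks old, given a single 40 mg kg–1 intraperitoneal dose 30 min before total-body gamma irradiation (137Cs, 4 Gy min–1) at 8 or 9 Gy. Survival followed. Ten mice per subgroup; three independent repeats.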

[1] = biological target: Cellular tumor antigen p53 (Homo sapiens) (UniProt P04637); test: Inhibition of p53-dependent transcription of bax in human U2OS cells; assay type: cell-based
Sequence of Cellular tumor antigen p53 (Homo sapiens) (P04637 whole entry, looked up): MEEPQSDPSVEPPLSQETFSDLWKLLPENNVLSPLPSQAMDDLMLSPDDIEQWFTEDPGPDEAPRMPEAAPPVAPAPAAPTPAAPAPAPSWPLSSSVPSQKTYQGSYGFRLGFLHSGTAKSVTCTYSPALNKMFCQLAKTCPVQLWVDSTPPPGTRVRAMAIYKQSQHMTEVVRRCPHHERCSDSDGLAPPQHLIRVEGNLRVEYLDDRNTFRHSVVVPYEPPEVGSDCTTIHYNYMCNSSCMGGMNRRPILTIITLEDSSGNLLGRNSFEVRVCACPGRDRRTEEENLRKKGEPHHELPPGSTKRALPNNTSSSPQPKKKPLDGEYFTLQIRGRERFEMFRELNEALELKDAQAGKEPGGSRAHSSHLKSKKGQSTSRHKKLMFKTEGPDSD
Outline: (§1)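 Northern analysis of U2OS cells, p53 wild-type and shRNA p53-knockdown. Induction by UV 8.5 J m–2 or Dox […]. RNA isolated 18 h after treatment; 10 µg hybridised with 32P-labelled full-length cDNA probes for Bax, Noxa or Puma. 18S rRNA used as loading control.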

[2] = biological target: Cellular tumor antigen p53 (Homo sapiens) (UniProt P04637); test: Inhibition of p53-dependent transcription of noxa in doxorubicin-induced human U2OS cells; assay type: cell-based; outline: as §1
Homo sapiens = species on record: Homo sapiens; test: Induction of p21 mRNA expression in gamma-stimulated human SK-MEL-29 cells; assay type: functional
Outline: (§2)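 Wild-type and p53-deficient cell pairs stimulated with 5-FU ([…] as printed) or gamma irradiation (10 or 15 Gy); p21 mRNA quantified by real-time PCR; means ± s.d., n = 3.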

BJ = test: Induction of p21 mRNA expression in human BJ cells; assay type: functional, cell-based; outline: as §2
MCF7 = test: Induction of Noxa gene expression in UV-induced human MCF7 cells; assay type: functional, cell-based
Outline: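 Northern blot: 10 mg RNA (so in the source) isolated 18 h after UV (8.5 J m–2) or doxorubicin (125 mg ml–1 as printed) from MCF7 or U2OS cells and p53-knockdown (lentiviral shRNA) counterparts; hybridized with 32P-labeled full-length cDNA probes for Bax, Noxa, Puma; 18S rRNA loading control.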

Thymocyte = test: Induction of Puma gene expression in mouse thymocytes; assay type: functional, cell-based
[3] = biological target: Cellular tumor antigen p53 (Mus musculus) (UniProt P02340); test: Binding affinity to p53 in gamma irradiated mouse thymocyte assessed as cytosolic caspase 8 concentration at 10 uM after 2 hrs
Sequence of Cellular tumor antigen p53 (Mus musculus) (P02340 whole entry): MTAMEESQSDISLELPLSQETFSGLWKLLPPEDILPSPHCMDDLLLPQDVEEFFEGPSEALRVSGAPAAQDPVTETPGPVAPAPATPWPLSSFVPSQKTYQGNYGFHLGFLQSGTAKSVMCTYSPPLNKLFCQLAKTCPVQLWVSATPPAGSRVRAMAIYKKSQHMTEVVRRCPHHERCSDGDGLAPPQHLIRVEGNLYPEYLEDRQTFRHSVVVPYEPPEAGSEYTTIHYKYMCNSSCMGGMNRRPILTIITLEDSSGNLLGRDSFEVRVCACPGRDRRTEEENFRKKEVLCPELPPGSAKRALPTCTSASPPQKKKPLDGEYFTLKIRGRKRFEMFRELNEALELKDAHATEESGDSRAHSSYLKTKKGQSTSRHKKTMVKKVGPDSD

NS(=O)(=O)C#Cc1ccccc1
Activity (Mus musculus): 50%
inhibition [1]: inactive
inhibition [2]: inactive
Activity (Homo sapiens): inactive
Activity (BJ): inactive
Activity (MCF7): inactive
Activity (Thymocyte): inactive
Activity [3]: inactive

— ChEMBL document CHEMBL1240314, “Small-molecule inhibitor of p53 binding to mitochondria protects mice from gamma radiation” (2006)
